Most compounds without a hit are left out; they make up all but 2.4% or so of the library.
PREPL inhibitor: PREPL enzyme inhibitors, primary screen, biochemical, fluorescence polarization; recombinant PREPL, fluorescence polarization activity-based probe; Prolyl endopeptidase-like (Homo sapiens), Q4J6C6; inhibition, % at 5.96 µM; 320,000 tested, 0.68% active; AID 2751, 2010;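 further: 0% = enzyme with DMSO and 100% = wells lacking enzyme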
Target sequence (Q4J6C6 whole entry, looked up): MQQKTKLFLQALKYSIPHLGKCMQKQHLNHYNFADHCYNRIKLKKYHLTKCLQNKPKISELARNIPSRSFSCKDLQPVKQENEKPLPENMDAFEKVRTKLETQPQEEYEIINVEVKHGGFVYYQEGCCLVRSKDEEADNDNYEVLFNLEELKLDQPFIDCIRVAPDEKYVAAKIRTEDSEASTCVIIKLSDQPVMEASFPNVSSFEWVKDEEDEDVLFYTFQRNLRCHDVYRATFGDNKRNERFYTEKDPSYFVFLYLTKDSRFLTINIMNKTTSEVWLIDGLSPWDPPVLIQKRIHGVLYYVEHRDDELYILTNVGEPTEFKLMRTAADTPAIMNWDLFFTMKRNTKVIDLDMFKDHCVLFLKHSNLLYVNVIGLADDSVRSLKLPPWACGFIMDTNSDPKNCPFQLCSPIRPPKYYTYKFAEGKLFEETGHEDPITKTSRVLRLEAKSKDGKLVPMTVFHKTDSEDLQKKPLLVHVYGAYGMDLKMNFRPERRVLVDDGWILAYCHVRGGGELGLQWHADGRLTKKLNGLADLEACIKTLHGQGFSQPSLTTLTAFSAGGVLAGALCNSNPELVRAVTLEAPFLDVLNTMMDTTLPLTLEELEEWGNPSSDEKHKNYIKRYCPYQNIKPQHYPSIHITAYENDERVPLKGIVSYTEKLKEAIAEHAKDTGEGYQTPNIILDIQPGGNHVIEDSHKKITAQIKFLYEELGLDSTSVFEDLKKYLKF
CSN inh: inhibitors of CSN-mediated cullin deneddylation, primary screen, biochemical, fluorescence polarization, uHTS; COP9 signalosome complex subunit 5 (Homo sapiens), Q92905; Purified CSN, SCF-Nedd8-OG deneddylation; inhibition, % at 12.5 µM; 360,000 tested, 0.38% active; AID 651999, 2013;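 active means pattern-corrected inhibition above about 35%, with an unprinted fluorescence ratio check between 0.5 and 1.5, limit read from the data, passing the limit was not always enough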;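 further: 0% = enzyme with substrate and 100% = substrate without enzyme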
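Material: human Csn5 produced in HEK293T cells; Input: enzyme 0.24 nM; Reagent: SCFSkp2-Nedd8OG substrate at 10 nM final; Dosing: 12.5 µM compound; Incubation: 90 min reaction at room temperature; Detection: fluorescence polarization of the substrate; Evaluation: % inhibition of substrate cleavage by Csn5; Control set: substrate-only high control, full reaction low control.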
TbMetRS inhib: T. brucei MetRS inhibitors, primary screen, biochemical, luminescence; methionyl-tRNA synthetase (Trypanosoma brucei brucei); purified T. brucei MetRS, ATP depletion, Kinase-Glo luminescence; inhibition, % at 11.9 µM; 360,000 tested, 0.4% active;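 active means inhibition above a per-plate cutoff of the control wells' mean inhibition plus 3 SD, cut at about 5.5% in these data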;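 further: 0% = DMSO wells median and 100% = median of wells with control inhibitor compound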
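technique = Kinase-Glo luminescence, ATP depletion format | system = purified MetRS (methionyl-tRNA synthetase) enzyme from Trypanosoma brucei | timing = 15 min preincubation, 2 h reaction, all 25 °C | evaluation = percent inhibition versus plate control medians | dosing = single dose, 11.9 µM final nominal, 0.9% final DMSO | also added = substrates ATP, L-methionine and bulk Escherichia coli tRNA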
Rpn11 block: Rpn11 (PSMD14) deubiquitinase inhibitors, primary screen, biochemical, fluorescence polarization, uHTS | 26S proteasome non-ATPase regulatory subunit 14 (Homo sapiens), O00487 | inhibition, % at 20 µM | AID 588493, 2011 | human 26S proteasome, Ub4-pepOG fluorescence polarization; 20S core pre-blocked with epoxomicin | 360,000 tested, 0.59% active;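 active means inhibition at 20 µM, scaled to each plate's controls, above about 33%, limit read from the data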
HNF4A DNA FP: change in binding of human HNF4A to DNA, primary screen, biochemical, fluorescence polarization, FITC-DNA; 1 h; activity change, % at 10 µM; 360,000 tested, 0.3% active; AID 1224865, 2016; in the data active means activity change above about 30%, passing the limit was not always enough
Neddylation inh: inhibitors of cullin neddylation, primary screen, biochemical, TR-FRET, uHTS, NAE and Ubc12; NEDD8-conjugating enzyme Ubc12 (Homo sapiens) + NEDD8-activating enzyme E1 regulatory …; inhibition, % at 25 µM; 360,000 tested, 0.58% active; in the data active means inhibition above about 36%
PREPL inh cf: human PREPL enzyme inhibitors, confirmation, biochemical, fluorescence polarization; inhibition, % at 5.96 µM; recombinant PREPL, fluorescence polarization activity probe; shares compounds with PREPL inhibitor; 2,000 tested, 67% active; AID 2803, 2010;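 further: 0% = protein with DMSO and 100% = wells lacking protein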
* marks the source's active call; other numbers are inactive results; / = no result given. Unless noted, no stated cut-off is given here; in the data, active means inhibition above about 43%; inactive means the rest.

SMILES	PREPL inhibitor	CSN inh	TbMetRS inhib	Rpn11 block	HNF4A DNA FP	Neddylation inh	PREPL inh cf
O=C(c1cc(Cl)cc(Cl)c1)N1CCC(=O)N([C@H](COCc2ccccc2)Cc2ccccc2)CC1	/	3	0	/	0	6	/
O=C(NCCNc1ccc2ccccc2c1)c1cccn2c(=O)c3sccc3nc12	51*	/	/	/	/	/	41
Cc1cccc(C)c1OCC(=O)Nc1ccc2c(c1)OCCO2	13	-1	0	6	-1	-12	/
COc1cc(/C=N\NC(=O)c2ccc(Cn3cc(Br)c([N+](=O)[O-])n3)o2)cc(OC)c1O	51*	-12	0	3	-2	-1	41
O=C(C1=C[C@@H](c2ccc(C(F)(F)F)cc2)C[C@@H](OCc2ccc(CO)cc2)O1)N1CCN(Cc2ccc3c(c2)OCO3)CC1	64*	-4	0	6	2	-12	58*
Cc1ccc(CSCc2ccc(C(=O)O)o2)cc1	-10	0	0	9	-1	3	/
O=C(COc1cc2oc(=O)cc(-c3ccccc3)c2cc1Cl)NC(Cc1c[nH]c2ccc(O)cc12)C(=O)O (centres undefined)	13	1	0	2	-2	-12	/
Oc1ccc(C[C@H]2CNC(=S)N2C[C@H]2CCCN2C[C@H](Cc2ccccc2)N2C[C@H](Cc3ccccc3)N(CC3CCCCC3)C2=S)cc1	/	2	-1	/	-5	5	/
COc1ccc(-c2ccc3[nH]c4c(c3c2)CCN2C(=O)[C@@H]([C@H](C)O)[C@@H](N(C)C(=O)Nc3ccc(F)cc3)C[C@@H]42)cc1	/	2	-2	8	2	38	/
CCCCC(C(=O)NC1CCCC1)N(C(=O)c1snc(C(N)=O)c1N)c1ccc(C)cc1 (centres undefined)	1	6	-1	2	0	-22	/
CCc1ccc(CNc2ccc3c(c2)ncn3C(C)(C)C)cc1	48*	-2	-1	7	0	15	50*
CN1CCN(c2ncnc3c2ncn3[C@H]2CN(Cc3ccc(Cl)cc3)C[C@@H](CO)O2)CC1	/	-8	0	-2	-1	4	/
CC(NC(=O)c1cccs1)c1nnc(SCc2ccc(Cl)cc2Cl)n1C (centres undefined)	43*	-1	0	-18	2	0	39
COc1ccc(CCNC(=O)CN2C(=O)COc3ccc(S(=O)(=O)N4CCCC4)cc32)c(OC)c1	16	5	0	1	1	11	/
c1ccc(N2CCN(c3nc(NCc4ccco4)c4ccccc4n3)CC2)cc1	56*	-1	-1	6	10	33	56*
COc1ccccc1C1=CC(=O)CC(C)(C)C1=O	3	2	0	-6	-2	-34	/
Cn1ccc2cc(-c3ccc4ncnc(NCc5cccs5)c4c3)ccc21	50*	0	0	2	0	-4	41
NC(=O)C1(N2CCCCC2)CCN(S(=O)(=O)c2cc(Cl)sc2Cl)CC1	7	-1	0	-5	2	6	/
O=C(CCCN1C(=O)/C(=C/c2ccccc2Cl)SC1=S)NNC(=O)c1ccncc1	-65	-1	0	-2	1	-20	/
COc1ccc(N2CCN(C(=O)c3cn(C4CCCC4)c(=O)c4c3c3ccccc3n4C)CC2)cc1	62*	2	-1	6	-1	1	61*
C=CCNc1ncnc2c1ncn2[C@H]1CN(CCOC)C[C@@H](CO)O1	/	-4	0	-2	6	-5	/
Nc1cc(N)cc(-c2nc3ccccc3o2)c1	55*	-1	-1	8	6	-2	34
O=C1Nc2ccccc2Oc2cc([N+](=O)[O-])ccc21	16	1	-1	17	-3	-44	/
CCOC(=O)c1c(NC(=O)c2cccs2)sc(C)c1CC	3	-5	0	6	2	/	/
CC(C)[C@H](NC(=O)c1ccc([N+](=O)[O-])cc1Cl)C(=O)N1CCN(C/C=C/c2ccccc2)CC1	47*	-4	0	-1	-4	-31	39
SMILES	PREPL inhibitor	CSN inh	TbMetRS inhib	Rpn11 block	HNF4A DNA FP	Neddylation inh	PREPL inh cf
COc1ccc(N2CCN(C(=O)c3ccc(Cn4c(=S)[nH]c5ccc(N6CCOCC6)cc5c4=O)cc3)CC2)cc1	45*	1	0	3	2	32	45*
CC(C)NCC(O)Cn1c2c(c3ccccc31)CCc1c-2cnn1-c1ccccc1 (centres undefined)	66*	5	-2	-10	3	/	82*
O=c1c([N+](=O)[O-])cccn1Cc1cccc(Br)c1	/	1	-1	-6	1	-35	/
O=C(C[C@@H]1C/C=C\C[C@@H](Cc2ccc(F)cc2)C(=O)OC[C@@H]2CCCN2C1=O)N[C@H](CO)Cc1ccccc1	48*	1	0	2	-7	1	54*
O=C1c2ccccc2C(=O)N1CCCc1cn(C[C@H]2CC[C@H](Cn3cc(CCCN4C(=O)c5ccccc5C4=O)nn3)O2)nn1	/	0	-2	-1	-2	-20	/
Cn1c(=O)c(C(=O)COC(=O)c2cc(-c3ccco3)nc3ccccc23)c(N)n(Cc2ccccc2)c1=O	-24	/	/	/	/	/	/
O=C(NCCc1ccc(F)cc1)C1CCC(=O)N(CC2CCCCC2)C1 (centres undefined)	/	1	0	4	0	4	/
Cc1cc(N2CCN(C)CC2)nc2ccc(NC(=S)N3CCN(c4cccc(Cl)c4)CC3)cc12	47*	-2	0	3	0	38	33
COC(=O)c1ccc(N2CCN(c3ccccc3)CC2)c(NC(=O)C2CC2)c1	50*	2	0	-2	1	-94	39
O=C(NCCCN1CCOCC1)c1cccc(NS(=O)(=O)c2ccc(Br)cc2)c1	-66	-2	0	1	1	9	/

High-throughput results (PubChem)
